What was measured:
[1] = Retention time of the compound by HPLC method; format: physicochemical
Cytochrome P450 3A4 = Cytochrome P450 3A4 (Homo sapiens, UniProt P08684); assay: Drug level in yeast cells expressing human CYP3A4 assessed as human CYP3A4-mediated compound formation by pre-incubated with 200 uM tebufenozide for 2 mins at 37 degC before NADPH addition by LC/MS method; format: ADME, cell-based; settings: recombinant enzyme
Summary of the method: (§1)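 Microsomes with 67 nM human P450 in 100 mM phosphate buffer, pH 7.4, preincubated 2 min at 37 °C. Reaction started with NADPH (1 mM final) at 37 °C and stopped at various times with two volumes of acetonitrile and shaking. After centrifugation (7,000 G, 10 min), the acetonitrile phase was analysed by HPLC and by LC/MS (ESI positive mode, m/z 100-500).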

Cytochrome P450 2C19 = Cytochrome P450 2C19 (Homo sapiens, UniProt P33261); assay: Drug level in yeast cells expressing human CYP2C19 assessed as human CYP2C19-mediated compound formation by pre-incubated with 200 uM tebufenozide for 2 mins at 37 degC before NADPH addition by LC/MS method; format: ADME, cell-based; settings: recombinant enzyme; summary of the method: as §1
[2] = Selectivity index, ratio of Vmax for human CYP3A4-mediated metabolite-M1 formation to Vmax for human CYP2C19-mediated metabolite-M1 formation; settings: recombinant enzyme
Summary of the method: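 Microsomes with 67 nM human CYP3A4 or CYP2C19 in 100 mM phosphate buffer, pH 7.4, with tebufenozide (1–50, 2% acetonitrile), preincubated 2 min at 37 °C. NADPH (1 mM final) was added, and reactions were stopped with acetonitrile after 5 min (CYP3A4) or 10 min (CYP2C19). M1 was quantified by HPLC, and Km and Vmax were fitted from rate (mol/min/mol P450) against substrate concentration.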

[3] = Selectivity index, ratio of Km for human CYP3A4-mediated metabolite-M1 formation to Km for human CYP2C19-mediated metabolite-M1 formation; settings: recombinant enzyme

Chain of Cytochrome P450 3A4 (P08684 whole entry): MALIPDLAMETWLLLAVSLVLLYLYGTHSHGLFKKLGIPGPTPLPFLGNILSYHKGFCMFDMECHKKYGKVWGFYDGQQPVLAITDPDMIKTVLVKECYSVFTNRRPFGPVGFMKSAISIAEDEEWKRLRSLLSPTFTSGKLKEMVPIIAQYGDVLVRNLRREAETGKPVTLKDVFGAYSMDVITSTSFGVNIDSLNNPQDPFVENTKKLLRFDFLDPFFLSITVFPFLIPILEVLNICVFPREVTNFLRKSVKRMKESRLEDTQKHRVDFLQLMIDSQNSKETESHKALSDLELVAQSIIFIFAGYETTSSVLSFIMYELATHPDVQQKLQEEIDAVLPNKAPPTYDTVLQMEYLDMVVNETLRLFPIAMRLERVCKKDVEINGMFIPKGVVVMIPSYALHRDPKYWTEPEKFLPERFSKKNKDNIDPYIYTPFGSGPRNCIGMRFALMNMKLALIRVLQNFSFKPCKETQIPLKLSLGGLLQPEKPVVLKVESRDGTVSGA
Chain of Cytochrome P450 2C19 (P33261 whole entry): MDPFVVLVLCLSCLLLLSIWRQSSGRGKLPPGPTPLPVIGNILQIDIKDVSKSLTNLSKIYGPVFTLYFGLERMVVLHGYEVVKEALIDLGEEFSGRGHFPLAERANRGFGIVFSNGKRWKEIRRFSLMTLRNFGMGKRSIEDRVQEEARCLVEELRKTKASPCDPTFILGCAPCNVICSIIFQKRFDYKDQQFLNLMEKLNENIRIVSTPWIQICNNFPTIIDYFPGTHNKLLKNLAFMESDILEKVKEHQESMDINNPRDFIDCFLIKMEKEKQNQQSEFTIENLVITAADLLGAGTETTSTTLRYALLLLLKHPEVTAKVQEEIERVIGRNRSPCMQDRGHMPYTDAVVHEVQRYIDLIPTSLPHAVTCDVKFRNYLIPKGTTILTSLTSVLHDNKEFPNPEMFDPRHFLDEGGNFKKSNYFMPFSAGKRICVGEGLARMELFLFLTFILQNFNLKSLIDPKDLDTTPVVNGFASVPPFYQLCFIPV

Row | Compound | Retention_time [1] | Drug metabolism (Cytochrome P450 3A4) | Drug metabolism (Cytochrome P450 2C19) | Ratio [2] | Ratio [3]
1 | CCc1ccc(C(=O)NN(C(=O)c2cc(C)cc(CO)c2)C(C)(C)C)cc1 | 10.5 min | metabolite_detected |  |  | 
2 | CC(=O)c1ccc(C(=O)NN(C(=O)c2cc(C)cc(C)c2)C(C)(C)C)cc1 | 12 min |  | metabolite_detected |  | 
3 | CCc1ccc(C(=O)NN(C(=O)c2cc(C)cc(C)c2)C(C)(C)CO)cc1 | 14.5 min | metabolite_detected |  |  | 
4 | C=Cc1ccc(C(=O)NN(C(=O)c2cc(C)cc(C)c2)C(C)(C)C)cc1 | 15 min |  | metabolite_detected |  | 
5 | Cc1cc(C)cc(C(=O)N(NC(=O)c2ccc(C(C)O)cc2)C(C)(C)C)c1 (racemic) | 9.5 min | metabolite_detected | metabolite_detected |  | 
6 | CCc1ccc(C(=O)NN(C(=O)c2cc(C)cc(C)c2)C(C)(C)C)cc1 [TEBUFENOZIDE] |  |  |  | 6 | 4
